For orientation: IC50 means the concentration needed to halve the response being measured. By AUC(0-t) is commonly meant the area under the concentration-time curve up to a stated or last time point. The low end stands for less exposure, the high end for more exposure. Broadly, the AUC(0-inf) is the area under the concentration-time curve extrapolated to infinity. What is called half-life is the time needed for the level to fall by half in the phase considered. A word on the Cmax: it is the maximum level reached in the sampled fluid or tissue. As a reminder, the Tmax is the time at which the peak concentration occurs.

Data set [1] deals with T1, Amine oxidase [flavin-containing] A (Homo sapiens, UniProt P21397).
T1 sequence (P21397 whole entry): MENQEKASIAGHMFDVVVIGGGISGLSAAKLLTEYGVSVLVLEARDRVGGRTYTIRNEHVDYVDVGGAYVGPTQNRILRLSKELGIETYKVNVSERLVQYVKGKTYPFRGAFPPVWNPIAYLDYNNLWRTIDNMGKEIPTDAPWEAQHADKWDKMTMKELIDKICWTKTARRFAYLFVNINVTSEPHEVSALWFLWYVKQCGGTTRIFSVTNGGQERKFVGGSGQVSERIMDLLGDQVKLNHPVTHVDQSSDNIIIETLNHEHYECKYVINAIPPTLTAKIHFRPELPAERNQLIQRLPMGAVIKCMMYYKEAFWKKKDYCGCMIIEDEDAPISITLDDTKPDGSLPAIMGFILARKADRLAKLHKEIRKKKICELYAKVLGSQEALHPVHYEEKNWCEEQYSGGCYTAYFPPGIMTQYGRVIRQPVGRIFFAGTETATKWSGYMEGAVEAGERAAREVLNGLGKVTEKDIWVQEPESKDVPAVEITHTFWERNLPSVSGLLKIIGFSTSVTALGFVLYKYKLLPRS
The data set can be described thus: Inhibition of MAO-A (unknown origin) using p-tyramine as substrate preincubated for 15 mins followed by substrate addition and measured after 15 mins by Amplex red fluorescence based microplate reader assay.

The target of data set [2] is T2, Amine oxidase [flavin-containing] B (Homo sapiens, UniProt P27338).
T2 sequence (P27338 whole entry): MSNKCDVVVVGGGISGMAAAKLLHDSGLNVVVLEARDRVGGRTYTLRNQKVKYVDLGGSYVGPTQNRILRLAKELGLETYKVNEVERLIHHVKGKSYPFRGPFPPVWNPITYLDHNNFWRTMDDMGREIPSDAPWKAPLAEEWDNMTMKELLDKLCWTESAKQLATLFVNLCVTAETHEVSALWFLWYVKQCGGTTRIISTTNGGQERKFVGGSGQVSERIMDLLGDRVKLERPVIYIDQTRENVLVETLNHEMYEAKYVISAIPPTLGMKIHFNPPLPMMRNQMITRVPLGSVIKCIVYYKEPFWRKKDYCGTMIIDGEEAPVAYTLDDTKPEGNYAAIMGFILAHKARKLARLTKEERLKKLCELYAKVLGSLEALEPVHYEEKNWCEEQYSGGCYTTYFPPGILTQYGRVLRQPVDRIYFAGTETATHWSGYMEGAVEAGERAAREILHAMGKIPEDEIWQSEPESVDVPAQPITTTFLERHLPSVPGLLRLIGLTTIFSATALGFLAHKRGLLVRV
Put plainly: Inhibition of MAO-B (unknown origin) using p-tyramine as substrate preincubated for 15 mins followed by substrate addition and measured after 15 mins by Amplex red fluorescence based microplate reader assay.

The species named for a further data set is Homo sapiens. The data set can be described thus: Selectivity index, ratio of IC50 for inhibition of MAO-B (unknown origin) to IC50 for inhibition of MAO-A (unknown origin). In a few lines:
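Amplex Red coupled assay. Test sample was preincubated with MAO-A or MAO-B at 37 °C for 15 min. p-Tyramine substrate working solution was added, with HRP converting the H2O2 formed to resorufin, for a further 15 min at 37 °C. Fluorescence read at Ex 545/Em 590 nm. […] SI = MAO-B IC50 / MAO-A IC50.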

The nature of data set [3]: Cytotoxicity against human L02 cells assessed as reduction in cell growth measured after 48 hrs by MTT assay. It counts as toxicity, cell-based. A digest of the protocol: (§1)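 MTT assay: PC12, SH-SY5Y or L02 cells at 5.0 × 10^3 per well were grown for 24 h, treated with compound dilutions from 10 mM DMSO stocks, and cultured 48 h. MTT was then added for 4 h at 37 °C, formazan dissolved in DMSO, and absorbance read at 570 nm. Viability is relative to blank control; IC50 from three repeats. Media contained 10% FBS.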
Background: Formazan colour is commonly taken as a measure of viable cells.

The nature of data set [4]: Cytotoxicity against human SH-SY5Y cells assessed as reduction in cell growth measured after 48 hrs by MTT assay. It counts as toxicity, cell-based. A digest of the protocol: as §1
Another data set is filed under the species Danio rerio. The data set can be described thus: Antidepressant activity in reserpine-induced zebrafish AB depression model assessed as improved locomotion at 0.1 to 1 uM pretreated for 40 mins with reserpine followed by compound addition and measured for 7 days by novel tank test. It counts as functional, organism-based. Particulars: dose 0.1-1 µM, time 7.0 day. A digest of the protocol: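 Zebrafish were exposed to 10 mg/L reserpine for 40 min. Compound (0.1, 0.5, 1 μM) or fluoxetine (1 μM) was given 24 h later for 7 days. Fish kept at 28.5 °C on a 14 h light/10 h dark cycle. Open-field and novel tank tests were video-tracked for distance, velocity, immobility and time in the top. Mean ± SD, n = 6.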

The subject of data set [5] is Mus musculus. Put plainly: Antidepressant activity in reserpine-induced ICR mouse model assessed as reduction in weight loss at 10 to 20 mg/kg pretreated with reserpine for 3 days followed by compound addition on 4 to 10 days. It counts as functional, organism-based. The conditions noted are these: dose 10-20 mg/kg, time 6.0 day. In a few lines:
(§2)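 Body weight was recorded daily. OFT: 5 min session scoring distance, speed, rearing and dejection. FST and TST: 6 min, with immobility scored over the last 4 min. Mean ± SD, n = 6; one-way ANOVA and t-test.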

Data set [6] has as its system Mus musculus. The data set can be described thus: Antidepressant activity in reserpine-induced ICR mouse model assessed as increase in mobility at 10 to 20 mg/kg pretreated with reserpine for 3 days followed by compound addition for 1 week by open field test. Type of data set: functional, organism-based. The conditions noted are these: dose 10-20 mg/kg, time 1.0 weeks. A digest of the protocol:
as §2

Data set [7] relates to Mus musculus. Put plainly: Antidepressant activity in reserpine-induced ICR mouse model assessed as reduction in immobility time at 10 to 20 mg/kg pretreated with reserpine for 3 days followed by compound addition on day 4 to 10 by tail suspension test. Type of data set: functional, organism-based. Particulars: dose 10-20 mg/kg, time 6.0 day. In a few lines: as §2
Data set [8] is described as follows: Toxicity in mouse assessed as toxic effect on lung at 10 to 20 mg/kg by H and E staining based assay. It counts as organism-based. The conditions noted are these: in vivo, dose 10-20 mg/kg. A digest of the protocol: (§3)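 Mice given compound at 10 or 20 mg/kg, with fluoxetine 20 mg/kg as comparator. Paraffin tissue sections of 4 μm were cut. Staining: hematoxylin 5 min, 75% HCl-ethanol differentiation 30 s, eosin 2 min. Organs (liver, kidney, lung, heart, spleen) examined at ×400; hippocampus (CA1, CA3, DG) at ×200.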

The test system of another data set is Hippocampus. Put plainly: Antidepressant activity in mouse hippocampal tissue assessed as reduction in neuronal cell damage at 10 to 20 mg/kg by H and E staining based assay. It counts as functional, organism-based. Particulars: dose 10-20 mg/kg. In a few lines:
as §3

Data set [9] is described as follows: AUC(0 to 24 hrs) in Sprague-Dawley rat at 10 mg/kg, IG measured upto 1440 mins by LC-MS/MS analysis. Also noted: time < 1440 min, dose 10 mg/kg, route ig. It counts as ADME, organism-based. Particulars: in vivo, po.
A short description of data set [10]: AUC(0 to infinity) in Sprague-Dawley rat at 2 mg/kg, iv measured upto 1440 mins by LC-MS/MS analysis. Type of data set: ADME, organism-based. The arrangement: dose 2 mg/kg, time < 1440 min, route iv. Particulars: in vivo.
Data set [11] in a line: Half life in Sprague-Dawley rat at 2 mg/kg, iv measured upto 1440 mins by LC-MS/MS analysis. Type of data set: ADME, organism-based. The conditions noted are these: in vivo.
Data set [12] in a line: Cmax in Sprague-Dawley rat at 2 mg/kg, iv measured upto 1440 mins by LC-MS/MS analysis. Particulars: in vivo. The arrangement: time < 1440 min, dose 2 mg/kg, route iv. It counts as ADME, organism-based.
Data set [13] in a line: Tmax in Sprague-Dawley rat at 2 mg/kg, iv measured upto 1440 mins by LC-MS/MS analysis. Type of data set: ADME, organism-based. Particulars: in vivo.

Calls of active or inactive are those of the source.

On to `O=C1c2ccccc2-c2nccc3cc(OCCCCCN4CCN(c5ccccc5F)CC4)cc1c23`, for which the results for the IC50 in data set [1] and in data set [2] were 4 nM and 1050 nM, respectively. In addition, the Ratio IC50 in the data set filed under Homo sapiens worked out at 262. Moreover, the values for the IC50 at 48 h in [3] and in data set [4] were above 100000 nM and above 10000 nM, respectively. The outcome in the data set filed under Danio rerio, with Mus musculus [5], in the data set with Mus musculus [6], in the data set with Mus musculus [7] and in the data set with Hippocampus was Active. Also, the Activity entry in data set [8] is “Non-Toxic”. The compound further displayed an AUC(0-t) at 24 h in data set [9] of 491 ng·h/mL. The same compound had an area under the curve AUC(0-inf) in data set [10] of 2320 ng·h/mL. Moreover, in data set [11], the half-life was 6.31 h. Further, in [12], the Cmax was 673 ng/mL. Also, the Tmax in data set [13] came to 4.8 min.
